In the array DNA melting data of Ke et al. (doi:10.1101/2024.01.08.574731):

Assays:
[1] = melting temperature; fluorescence melt of hairpins on a sequencing array, two-state fit, raised by 9.35 °C to match UV melts; conditions: sodium 0.088 M
Method in brief: (§1)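 Cy3 signals were normalised both to pre-quench Cy3 and to control constructs. They came from library hairpins carrying annealed Cy3 and quencher oligos on a sequenced MiSeq flow cell, imaged in 50 mM Na-HEPES pH 8.0, 25 mM NaCl, in 2.5 °C steps up to 60 °C. Bootstrapped two-state fits gave melting temperature and folding enthalpy, and four replicates were combined by inverse variance. Fitted temperatures were then raised by 9.35 °C to match UV melts.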

[2] = folding enthalpy; higher = less favourable; fluorescence melt of hairpins on a sequencing array, two-state fit; conditions: sodium 0.088 M
Method in brief: as §1

Sequence | Tm [1] | folding enthalpy [2]
GGAGGGGGAAACTCCTCC (((((.(....).))))) | 53.8 °C | -32.6 kcal/mol
ACCTTGAAAAAGGT (((((....))))) | 47.3 °C | -13.4 kcal/mol
GGAATGGGAAACTATTCC (((((.(....).))))) | 42.3 °C | -25.9 kcal/mol
GTTGATGGAAACATCGAC ((.((((....)))).)) | 48.5 °C | -35.9 kcal/mol
GATCCATGCCTGGATC ((((((....)))))) | 51.6 °C | -36.2 kcal/mol
GGGAGACGAAAGTCCCC (((.(((....)))))) | 56.4 °C | -35.5 kcal/mol
GCCTACGAAAGTACGGC ((((((....))).))) | 51.5 °C | -28.8 kcal/mol
GGGCCTCGAAAGAGCCC (((.(((....)))))) | 62.3 °C | -37.9 kcal/mol
GAACGAGGAAACTCGTCC (.(((((....))))).) | 37.8 °C | -13.7 kcal/mol
GCCGGGCGAAAGCGGGGC (((..((....))..))) | 63.3 °C | -22.9 kcal/mol
GGTGACGAAAGTCCAACC ((((((....)))..))) | 37.7 °C | -18.2 kcal/mol
GCCGCCGAAAGGCATGGC ((((((....)))..))) | 63 °C | -19.9 kcal/mol
GATCCTGGAAACAGGGTC ((.((((....)))).)) | 50.8 °C | -32.9 kcal/mol
GAATCCGAAAGGAATTC ((((((....))).))) | 39.7 °C | -23.6 kcal/mol
GCTGGGGAAACCCAGC ((((((....)))))) | 69.3 °C | -37.5 kcal/mol
GGTGGAACGAAAGTTACC (((..(((....)))))) | 36.5 °C | -17.3 kcal/mol
GGTCGCGAAAGCGCTACC ((((((....)))..))) | 36.7 °C | -13 kcal/mol
GCGATATTTCGC ((((....)))) | 50.1 °C | -23.2 kcal/mol
GCAGACGGAAACGCCTGC ((((.((....)).)))) | 56 °C | -51.1 kcal/mol
GCATAGCGAAAGCCCTGC (((..((....))..))) | 29.5 °C | -7.04 kcal/mol
GCGGCGCGAAAGCGAGGC ((..(((....)))..)) | 63.9 °C | -24.8 kcal/mol
GGATTGAAAAATCC (((((....))))) | 44.5 °C | -21.7 kcal/mol
CGTTCGGAAACGAGGACG ((((((....)))..))) | 34.7 °C | -14.1 kcal/mol
GCGCGGCGAAAGCGGTGC ((.(.((....)).).)) | 65.2 °C | -31.2 kcal/mol

Sequence | Tm [1] | folding enthalpy [2]
GTTGGCGAAAGCCCAAAC ((((((....)))..))) | 24.8 °C | -7.1 kcal/mol
GATCACGTCTGTGATC ((((((....)))))) | 59.5 °C | -37.7 kcal/mol
GATCCGAGGTCGGATC ((((((....)))))) | 58.3 °C | -38.8 kcal/mol
GGCCCAGGAAACTGAGCC (((.(((....))).))) | 49 °C | -32.4 kcal/mol
GAGTCCCCGAAAGGGCTC (((..(((....)))))) | 44.4 °C | -19.2 kcal/mol
GGATCAGGAAACTGATCC (((((((....))))))) | 64.5 °C | -44.2 kcal/mol
GATCCCCGGGGGATC ((((((...)))))) | 60.9 °C | -35.3 kcal/mol
GCGAAGCGAAAGCAGCGC (((..((....))..))) | 57.7 °C | -16.6 kcal/mol
GCTCTGGGAAACTAGGGC ((.((.(....).)).)) | 36.5 °C | -27.7 kcal/mol
GCACGCGGAAACGCATGC (((.(((....))).))) | 52.8 °C | -40.4 kcal/mol
GGATGACGAAAGTCTTCC (((.(((....))).))) | 52.9 °C | -42.5 kcal/mol
GTCTTACCGAAAGGTGAC (((..(((....)))))) | 35.7 °C | -13.9 kcal/mol
GCATCTCGAAAGAGTTGC (((.(((....))).))) | 50.6 °C | -33.9 kcal/mol
GCTTCTGGAAACAGAAAC (.(((((....))))).) | 32.2 °C | -17.7 kcal/mol
GTGAGTCGAAAGACCAC (((.(((....)))))) | 53 °C | -33.7 kcal/mol
GACGGCGGAAACACCGCC (.(((.(....).))).) | 44.1 °C | -10.1 kcal/mol
GAACGCGAAAGCGAATTC ((((((....)))..))) | 28.8 °C | -10.7 kcal/mol
GATAACGAAAGTTAATC ((((((....))).))) | 30.7 °C | -15.4 kcal/mol
GTACACGAAAGTGTATAC ((((((....)))..))) | 43.6 °C | -12.1 kcal/mol
AAAGGGAAACCTTT (((((....))))) | 32.2 °C | -10 kcal/mol
GATCCCTGTGGGGATC ((((((....)))))) | 65.3 °C | -41.6 kcal/mol
GCCCGCGAAAGCGGTGGC ((((((....)))..))) | 57.7 °C | -12.2 kcal/mol
TCTCCGAAAGGAGA (((((....))))) | 59.5 °C | -17.6 kcal/mol
